Values after ≈ are worked out from the molar mass of the structure shown.
Assays:
Format in all cases: functional
Escherichia coli [1] = test: Antimicrobial activity against Escherichia coli isolate TOP10 by Etest method
Summary of the method: (§1)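 β-Lactam MICs read with Etest strips. Strains are E. coli TOP10 host and TOP10 transformants made with plasmid DNA extract when conjugation failed. Transformants were selected on LB agar with ticarcillin 50 μg/ml.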

Escherichia coli [2] = test: Antimicrobial activity against Escherichia coli isolate J53 harboring pEcA containing beta-lactamase OXA-48 located within transposon Tn1999.2 by Etest method
Summary of the method: (§2)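 β-Lactam MICs read with Etest strips. Strains are E. coli J53 recipient and J53 transconjugants carrying OXA-48-positive plasmids recovered from clinical enterobacterial isolates.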

Escherichia coli [3] = test: Antimicrobial activity against Escherichia coli isolate J53 harboring pCF containing beta-lactamase OXA-48 located within transposon Tn1999 by Etest method in presence of beta-lactamase inhibitor clavulanic acid; summary of the method: as §2
Escherichia coli [4] = test: Antimicrobial activity against Escherichia coli isolate J53 harboring p4A containing beta-lactamase OXA-48 located within transposon Tn1999 by Etest method; summary of the method: as §2
Providencia rettgeri = test: Antimicrobial activity against Providencia rettgeri isolate expressing beta-lactamase OXA-48 and TEM-101 by Etest method
Klebsiella pneumoniae [5] = test: Antimicrobial activity against Klebsiella pneumoniae isolate KpI-2 expressing beta-lactamase OXA-48 and CTX-M-15 by Etest method
Klebsiella pneumoniae [6] = test: Antimicrobial activity against Klebsiella pneumoniae isolate KpBEL expressing beta-lactamase OXA-48 by Etest method
Summary of the method: (§3)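 MICs of β-lactams read from Etest strips. The test organisms are carbapenem-resistant, OXA-48-positive clinical Enterobacteriaceae isolates recovered from Turkey, Lebanon, Egypt, France and Belgium.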

Escherichia coli [7] = test: Antimicrobial activity against Escherichia coli isolate TOP10 harboring pBIC containing beta-lactamase OXA-48 located within transposon Tn1999.2 by Etest method; summary of the method: as §1
Enterobacter cloacae [8] = test: Antimicrobial activity against Enterobacter cloacae isolate 2 expressing beta-lactamase OXA-48 and SHV-5 by Etest method
Escherichia coli [9] = test: Antimicrobial activity against Escherichia coli isolate TOP10 by Etest method in presence of beta-lactamase inhibitor clavulanic acid; summary of the method: as §1
Escherichia coli [10] = test: Antimicrobial activity against Escherichia coli isolate J53 harboring p6A containing beta-lactamase OXA-48 located within transposon Tn1999 by Etest method in presence of beta-lactamase inhibitor clavulanic acid; summary of the method: as §2
Klebsiella pneumoniae [11] = test: Antimicrobial activity against Klebsiella pneumoniae isolate Kp7A expressing beta-lactamase OXA-48 by Etest method in presence of beta-lactamase inhibitor clavulanic acid; summary of the method: as §3
Escherichia coli [12] = test: Antimicrobial activity against Escherichia coli isolate A expressing beta-lactamase OXA-48 and TEM-150 by Etest method in presence of beta-lactamase inhibitor clavulanic acid; summary of the method: as §3
Klebsiella pneumoniae [13] = test: Antimicrobial activity against Klebsiella pneumoniae isolate Kp3A expressing beta-lactamase OXA-48 by Etest method; summary of the method: as §3
Klebsiella pneumoniae [14] = test: Antimicrobial activity against Klebsiella pneumoniae isolate Kp11978 expressing beta-lactamase OXA-48, SHV-2a and TEM-1 by Etest method
Escherichia coli [15] = test: Antimicrobial activity against Escherichia coli isolate J53 by Etest method; summary of the method: as §2
Klebsiella pneumoniae [16] = test: Antimicrobial activity against Klebsiella pneumoniae isolate KpBIC expressing beta-lactamase OXA-48 by Etest method; summary of the method: as §3
Klebsiella pneumoniae [17] = test: Antimicrobial activity against Klebsiella pneumoniae isolate KpL expressing beta-lactamase OXA-48 by Etest method
Klebsiella pneumoniae [18] = test: Antimicrobial activity against Klebsiella pneumoniae isolate Kp5A expressing beta-lactamase OXA-48 and SHV-5 by Etest method in presence of beta-lactamase inhibitor clavulanic acid; summary of the method: as §3
Escherichia coli [19] = test: Antimicrobial activity against Escherichia coli isolate TOP10 harboring pPR containing beta-lactamase and TEM-101 by Etest method in presence of beta-lactamase inhibitor clavulanic acid; summary of the method: as §1
Escherichia coli [20] = test: Antimicrobial activity against Escherichia coli isolate A expressing beta-lactamase OXA-48 and TEM-150 by Etest method
Klebsiella pneumoniae [21] = test: Antimicrobial activity against Klebsiella pneumoniae isolate KpI-2 expressing beta-lactamase OXA-48 and CTX-M-15 by Etest method in presence of beta-lactamase inhibitor clavulanic acid; summary of the method: as §3
Escherichia coli [22] = test: Antimicrobial activity against Escherichia coli isolate J53 harboring p4A containing beta-lactamase OXA-48 located within transposon Tn1999 by Etest method in presence of beta-lactamase inhibitor clavulanic acid; summary of the method: as §2
Escherichia coli [23] = test: Antimicrobial activity against Escherichia coli isolate J53 harboring pL containing beta-lactamase OXA-48 located within transposon Tn1999.2 by Etest method; summary of the method: as §2
Enterobacter cloacae [24] = test: Antimicrobial activity against Enterobacter cloacae isolate 1 expressing beta-lactamase OXA-48 and SHV-5 by Etest method
Escherichia coli [25] = test: Antimicrobial activity against Escherichia coli isolate J53 harboring pE containing beta-lactamase OXA-48 located within transposon Tn1999.2 by Etest method; summary of the method: as §2
Escherichia coli [26] = test: Antimicrobial activity against Escherichia coli isolate J53 harboring pA-1 containing beta-lactamase OXA-48 located within transposon Tn1999 by Etest method in presence of beta-lactamase inhibitor clavulanic acid; summary of the method: as §2
Klebsiella pneumoniae [27] = test: Antimicrobial activity against Klebsiella pneumoniae isolate KpB expressing OXA-48 and CTX-M-15 by Etest method in presence of beta-lactamase inhibitor clavulanic acid; summary of the method: as §3
Klebsiella pneumoniae [28] = test: Antimicrobial activity against Klebsiella pneumoniae isolate KpE expressing beta-lactamase OXA-48 and CTX-M-15 by Etest method in presence of beta-lactamase inhibitor clavulanic acid; summary of the method: as §3
Escherichia coli [29] = test: Antimicrobial activity against Escherichia coli isolate J53 harboring pBEL containing beta-lactamase OXA-48 located within transposon Tn1999.2 by Etest method in presence of beta-lactamase inhibitor clavulanic acid; summary of the method: as §2
Escherichia coli [30] = test: Antimicrobial activity against Escherichia coli isolate J53 harboring p6A containing beta-lactamase OXA-48 located within transposon Tn1999 by Etest method; summary of the method: as §2
Klebsiella pneumoniae [31] = test: Antimicrobial activity against Klebsiella pneumoniae isolate Kp4A expressing beta-lactamase OXA-48 and CTX-M-15 by Etest method
Escherichia coli [32] = test: Antimicrobial activity against Escherichia coli isolate J53 harboring pCF containing beta-lactamase OXA-48 located within transposon Tn1999 by Etest method; summary of the method: as §2
Klebsiella pneumoniae [33] = test: Antimicrobial activity against Klebsiella pneumoniae isolate KpB expressing OXA-48 and CTX-M-15 by Etest method
Klebsiella pneumoniae [34] = test: Antimicrobial activity against Klebsiella pneumoniae isolate KpI-1 expressing beta-lactamase OXA-48 and CTX-M-15 by Etest method
Enterobacter cloacae [35] = test: Antimicrobial activity against Enterobacter cloacae isolate 1 expressing beta-lactamase OXA-48 and SHV-5 by Etest method in presence of beta-lactamase inhibitor clavulanic acid; summary of the method: as §3
Escherichia coli [36] = test: Antimicrobial activity against Escherichia coli isolate J53 harboring p3A containing beta-lactamase OXA-48 located within transposon Tn1999 by Etest method; summary of the method: as §2
Klebsiella pneumoniae [37] = test: Antimicrobial activity against Klebsiella pneumoniae isolate KpI-1 expressing beta-lactamase OXA-48 and CTX-M-15 by Etest method in presence of beta-lactamase inhibitor clavulanic acid; summary of the method: as §3
Escherichia coli [38] = test: Antimicrobial activity against Escherichia coli isolate J53 harboring pI-2 containing beta-lactamase OXA-48 located within transposon Tn1999.2 by Etest method in presence of beta-lactamase inhibitor clavulanic acid; summary of the method: as §2
Escherichia coli [39] = test: Antimicrobial activity against Escherichia coli isolate J53 harboring pI-2 containing beta-lactamase OXA-48 located within transposon Tn1999.2 by Etest method; summary of the method: as §2
Escherichia coli [40] = test: Antimicrobial activity against Escherichia coli isolate J53 harboring pBEL containing beta-lactamase OXA-48 located within transposon Tn1999.2 by Etest method; summary of the method: as §2

CC1(C)S[C@@H]2[C@H](NC(=O)[C@H](N)c3ccc(O)cc3)C(=O)N2[C@H]1C(=O)O [AMOXICILLIN]
MIC (Escherichia coli [1]): 4 µg/mL (≈ 10.9 µM)
MIC (Escherichia coli [2]): > 256 µg/mL
MIC (Escherichia coli [3]): > 512 µg/mL
MIC (Escherichia coli [4]): > 512 µg/mL
MIC (Providencia rettgeri): > 256 µg/mL
MIC (Klebsiella pneumoniae [5]): > 512 µg/mL
MIC (Klebsiella pneumoniae [6]): > 256 µg/mL
MIC (Escherichia coli [7]): > 512 µg/mL
MIC (Enterobacter cloacae [8]): > 512 µg/mL
MIC (Escherichia coli [9]): 4 µg/mL
MIC (Escherichia coli [10]): > 512 µg/mL
MIC (Klebsiella pneumoniae [11]): > 512 µg/mL
MIC (Escherichia coli [12]): > 256 µg/mL
MIC (Klebsiella pneumoniae [13]): > 512 µg/mL
MIC (Klebsiella pneumoniae [14]): > 512 µg/mL
MIC (Escherichia coli [15]): 4 µg/mL (≈ 10.9 µM)
MIC (Klebsiella pneumoniae [16]): > 512 µg/mL
MIC (Klebsiella pneumoniae [17]): > 256 µg/mL
MIC (Klebsiella pneumoniae [18]): > 512 µg/mL
MIC (Escherichia coli [19]): > 256 µg/mL
MIC (Escherichia coli [20]): > 256 µg/mL
MIC (Klebsiella pneumoniae [21]): > 512 µg/mL
MIC (Escherichia coli [22]): > 512 µg/mL
MIC (Escherichia coli [23]): > 256 µg/mL
MIC (Enterobacter cloacae [24]): > 512 µg/mL
MIC (Escherichia coli [25]): > 512 µg/mL
MIC (Escherichia coli [26]): 128 µg/mL
MIC (Klebsiella pneumoniae [27]): > 512 µg/mL
MIC (Klebsiella pneumoniae [28]): > 512 µg/mL
MIC (Escherichia coli [29]): > 256 µg/mL
MIC (Escherichia coli [30]): > 512 µg/mL
MIC (Klebsiella pneumoniae [31]): > 512 µg/mL
MIC (Escherichia coli [32]): > 512 µg/mL
MIC (Klebsiella pneumoniae [33]): > 512 µg/mL
MIC (Klebsiella pneumoniae [34]): > 512 µg/mL
MIC (Enterobacter cloacae [35]): > 512 µg/mL
MIC (Escherichia coli [36]): > 512 µg/mL
MIC (Klebsiella pneumoniae [37]): > 512 µg/mL
MIC (Escherichia coli [38]): > 512 µg/mL
MIC (Escherichia coli [39]): > 512 µg/mL
MIC (Escherichia coli [40]): > 256 µg/mL

CC1(C)S[C@@H]2[C@H](NC(=O)[C@H](C(=O)O)c3ccsc3)C(=O)N2[C@H]1C(=O)O [TICARCILLIN]
MIC (Escherichia coli [1]): 4 µg/mL (≈ 10.4 µM)
MIC (Escherichia coli [2]): > 256 µg/mL
MIC (Escherichia coli [3]): > 512 µg/mL
MIC (Escherichia coli [4]): > 512 µg/mL
MIC (Providencia rettgeri): > 256 µg/mL
MIC (Klebsiella pneumoniae [5]): > 512 µg/mL
MIC (Klebsiella pneumoniae [6]): > 256 µg/mL
MIC (Escherichia coli [7]): > 512 µg/mL
MIC (Enterobacter cloacae [8]): > 512 µg/mL
MIC (Escherichia coli [9]): 4 µg/mL
MIC (Escherichia coli [10]): > 512 µg/mL
MIC (Klebsiella pneumoniae [11]): > 512 µg/mL
MIC (Escherichia coli [12]): > 256 µg/mL
MIC (Klebsiella pneumoniae [13]): > 512 µg/mL
MIC (Klebsiella pneumoniae [14]): > 512 µg/mL
MIC (Escherichia coli [15]): 2 µg/mL (≈ 5.2 µM)
MIC (Klebsiella pneumoniae [16]): > 512 µg/mL
MIC (Klebsiella pneumoniae [17]): > 256 µg/mL
MIC (Klebsiella pneumoniae [18]): > 512 µg/mL
MIC (Escherichia coli [19]): > 256 µg/mL
MIC (Escherichia coli [20]): > 256 µg/mL
MIC (Klebsiella pneumoniae [21]): > 512 µg/mL
MIC (Escherichia coli [22]): > 512 µg/mL
MIC (Escherichia coli [23]): > 256 µg/mL
MIC (Enterobacter cloacae [24]): > 512 µg/mL
MIC (Escherichia coli [25]): > 512 µg/mL
MIC (Escherichia coli [26]): 128 µg/mL
MIC (Klebsiella pneumoniae [27]): > 512 µg/mL
MIC (Klebsiella pneumoniae [28]): > 512 µg/mL
MIC (Escherichia coli [29]): > 256 µg/mL
MIC (Escherichia coli [30]): > 512 µg/mL
MIC (Klebsiella pneumoniae [31]): > 512 µg/mL
MIC (Escherichia coli [32]): > 512 µg/mL
MIC (Klebsiella pneumoniae [33]): > 512 µg/mL
MIC (Klebsiella pneumoniae [34]): > 512 µg/mL
MIC (Enterobacter cloacae [35]): > 512 µg/mL
MIC (Escherichia coli [36]): > 512 µg/mL
MIC (Klebsiella pneumoniae [37]): > 512 µg/mL
MIC (Escherichia coli [38]): > 512 µg/mL
MIC (Escherichia coli [39]): > 512 µg/mL
MIC (Escherichia coli [40]): > 256 µg/mL

Reference: ChEMBL document CHEMBL1255404, “Spread of OXA-48-encoding plasmid in Turkey and beyond” (2010)
